Test results from the RNAGym collection of RNA variant scans (doi:10.1002/anie.201605470).

B1: Osa-1-4 twister ribozyme (parent)
chain: CCGCCUAACACUGCCAAUGCCGGUCCCAAGCCCGGAUAAAAGUGGAGGGGGCGG

Variants of: B1
Experiment: self-cleavage, relative activity (ratio to wild type); higher = more cleavage; co-transcriptional
Procedure, shortened: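 The 48 positions downstream of the cleavage site in a 54-nucleotide Oryza sativa twister ribozyme template were synthesised at 97 % wild-type base and 1 % of each other base. The template was transcribed in vitro at 37 °C for 2 h, with self-cleavage allowed during transcription. Reads with or without upstream sequence after deep sequencing marked cleavage status, and relative activity is fraction cleaved normalised to wild type.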

Row | Variant | self-cleavage
1 | A36C A41U | 0.91
2 | A36C A46C | 0.07
3 | A36C A46G | 0.06
4 | A36C A46U | 0.05
5 | A36C C9A | 0.08
6 | A36C C9G | 0.11
7 | A36C C9U | 0.21
8 | A36C C11A | 0.11
9 | A36C C11G | 0.08
10 | A36C C11U | 0.26
11 | A36C C14A | 0.06
12 | A36C C14G | 0.06
13 | A36C C14U | 0.09
14 | A36C C15A | 0.24
15 | A36C C15G | 0.25
16 | A36C C15U | 0.12
17 | A36C C20A | 0.81
18 | A36C C20G | 0.09
19 | A36C C20U | 0.88
20 | A36C C21A | 0.54
21 | A36C C21G | 0.05
22 | A36C C21U | 0.46
23 | A36C C25A | 0.06
24 | A36C C25G | 0.04

Row | Variant | self-cleavage
25 | A36C C25U | 0.1
26 | A36C C26A | 0.03
27 | A36C C26G | 0.06
28 | A36C C26U | 0.12
29 | A36C C27A | 0.07
30 | A36C C27G | 0.05
31 | A36C C27U | 0.09
32 | A36C C31A | 0.03
33 | A36C C31G | 0.04
34 | A36C C31U | 0.1
35 | A36C C32A | 0.06
36 | A36C C32G | 0.06
37 | A36C C32U | 0.07
38 | A36C C33A | 0.06
39 | A36C C33G | 0.04
40 | A36C C33U | 0.13
41 | A36C C52A | 0.37
42 | A36C C52G | 0.51
43 | A36C C52U | 0.82
44 | A36C G13A | 0.04
45 | A36C G13C | 0.03
46 | A36C G13U | 0.02
47 | A36C G19A | 0.76
48 | A36C G19C | 0.56

Row | Variant | self-cleavage
49 | A36C G19U | 0.82
50 | A36C G22A | 0.6
51 | A36C G22C | 0.08
52 | A36C G22U | 0.35
53 | A36C G23A | 0.09
54 | A36C G23C | 0.03
55 | A36C G23U | 0.05
56 | A36C G30A | 0.02
57 | A36C G30C | 0.05
58 | A36C G30U | 0.03
59 | A36C G34A | 0.88
60 | A36C G34C | 0.39
61 | A36C G34U | 0.75
62 | A36C G35A | 0.94
63 | A36C G35C | 0.75
64 | A36C G35U | 0.95
65 | A36C G42A | 0.1
66 | A36C G42C | 0.08
67 | A36C G42U | 0.04
68 | A36C G44A | 0.16
69 | A36C G44C | 0.58
70 | A36C G44U | 0.37
71 | A36C G45A | 0.07
72 | A36C G45C | 0.04

Row | Variant | self-cleavage
73 | A36C G45U | 0.05
74 | A36C G47A | 0.07
75 | A36C G47C | 0.06
76 | A36C G47U | 0.07
77 | A36C G48A | 0.05
78 | A36C G48C | 0.05
79 | A36C G48U | 0.04
80 | A36C G49A | 0.06
81 | A36C G49C | 0.06
82 | A36C G49U | 0.06
83 | A36C G50A | 0.77
84 | A36C G50C | 0.22
85 | A36C G50U | 0.37
86 | A36C G51A | 0.28
87 | A36C G51C | 0.07
88 | A36C G51U | 0.11
89 | A36C G53A | 0.19
90 | A36C G53C | 0.06
91 | A36C G53U | 0.13
92 | A36C G54A | 0.27
93 | A36C G54C | 0.19
94 | A36C G54U | 0.55
95 | A36C U12A | 0.13
96 | A36C U12C | 0.08

Row | Variant | self-cleavage
97 | A36C U12G | 0.13
98 | A36C U18A | 0.55
99 | A36C U18C | 0.67
100 | A36C U18G | 0.87
101 | A36C U24A | 0.06
102 | A36C U24C | 0.07
103 | A36C U24G | 0.03
104 | A36C U37A | 0.53
105 | A36C U37C | 0.98
106 | A36C U37G | 0.93
107 | A36C U43A | 0.15
108 | A36C U43C | 0.13
109 | A36C U43G | 0.11
110 | A36G | 1.03
111 | A36G A7C | 0.05
112 | A36G A7G | 0.5
113 | A36G A7U | 0.1
114 | A36G A8C | 0.1
115 | A36G A8G | 0.66
116 | A36G A8U | 0.53
117 | A36G A38C | 1.07
118 | A36G A38G | 0.99
119 | A36G A38U | 1.01
120 | A36G A39C | 1.05

Row | Variant | self-cleavage
121 | A36G A39G | 1.01
122 | A36G A39U | 0.97
123 | A36G A40C | 0.1
124 | A36G A40G | 0.95
125 | A36G A40U | 0.96
126 | A36G A41C | 0.97
127 | A36G A41G | 0.89
128 | A36G A41U | 0.99
129 | A36G A46C | 0.08
130 | A36G A46G | 0.11
131 | A36G A46U | 0.1
132 | A36G C9A | 0.53
133 | A36G C9G | 0.89
134 | A36G C9U | 0.77
135 | A36G C11A | 0.85
136 | A36G C11G | 0.73
137 | A36G C11U | 0.93
138 | A36G C14A | 0.19
139 | A36G C14G | 0.37
140 | A36G C14U | 0.88
141 | A36G C15A | 0.85
142 | A36G C15G | 0.84
143 | A36G C15U | 0.89
144 | A36G C20A | 0.87

Row | Variant | self-cleavage
145 | A36G C20G | 0.12
146 | A36G C20U | 0.99
147 | A36G C21A | 0.64
148 | A36G C21G | 0.1
149 | A36G C21U | 1.02
150 | A36G C25A | 0.22
151 | A36G C25G | 0.13
152 | A36G C25U | 0.94
153 | A36G C26A | 0.06
154 | A36G C26G | 0.13
155 | A36G C26U | 0.98
156 | A36G C27A | 0.38
157 | A36G C27G | 0.13
158 | A36G C27U | 0.32
159 | A36G C31A | 0.04
160 | A36G C31G | 0.16
161 | A36G C31U | 1.01
162 | A36G C32A | 0.09
163 | A36G C32G | 0.16
164 | A36G C32U | 0.17
165 | A36G C33A | 0.14
166 | A36G C33G | 0.09
167 | A36G C33U | 0.94
